These results are taken from ChEMBL document CHEMBL1153287, “First small molecular inhibitors of T. brucei dolicholphosphate mannose synthase (DPMS), a validated drug target in African sleeping sickness” (Bioorg Med Chem Lett, 2009).

Active and inactive are the calls of the source. No cut-off for these calls is given here. A value given as a limit tells only on which side of the number the result lay.

The subject of data set [1] is Trypanosoma brucei. Put plainly: Inhibition of Trypanosoma brucei DPMS expressed in Escherichia coli assessed as residual enzyme activity at 1 mM relative to untreated control. In short, it runs like this: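 Recombinant full-length membrane-bound T. brucei DPMS in E. coli membranes (70 ng/ml total protein). Buffer: 50 mM Na–Hepes pH 7.4, 25 mM KCl, 5 mM MgCl2, 5 mM MnCl2, 0.1% n-octyl-glucopyranoside. Substrates: dehydrofarnesol-phosphate and GDP-[3H]Man. Inhibitor at 1 mM; 10 min at 30 °C. Lipids extracted in CHCl3:MeOH, butanol phase counted. Activity relative to a no-inhibitor control.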

Data set [2] can be described thus: Cytotoxicity against human HeLa cells by alamar blue assay. To be noted: read-out: ED50 (the source's name). The class given is cell-based. In outline: (§1)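 HeLa cells treated at 0.1 and 1.0 mM final; viability by Alamar Blue; inhibition expressed relative to a DMSO-only control.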
For orientation: The colour change of resazurin is a common sign of viable cells or microbes.

Data set [3] has as its system Trypanosoma brucei. As to the kind of experiment: Antitrypanosomal activity against Trypanosoma brucei 427. To be noted: read-out: ED50 (the source's name). The data set is classed as functional. In short, it runs like this: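 Bloodstream-form T. brucei strain 427 in culture; viability read by Alamar Blue; ED50 in μM; each experiment run at least in duplicate.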

Data set [4] has as its system Trypanosoma brucei. As to the kind of experiment: Inhibition of glycosylphosphatidylinositol anchor biosynthesis in Trypanosoma brucei 117 cell-free system assessed as reduction of Manalpha1-6Manalpha1-4GlcNH2-PI formation formation. The data set is classed as functional. In short, it runs like this: (§2)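 Cell-free GPI synthesis using bloodstream T. brucei variant 117 membranes, 1 × 10^7 cell equivalents per assay. Membranes washed in Hepes pH 7.4/KCl/MgCl2 buffer with TLCK and leupeptin. Reaction in buffer with MnCl2, tunicamycin and dithiothreitol. Labelled with GDP-[3H]Man plus 1 mM UDP-GlcNAc. Inhibitor in DMSO, 1 mM final.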

Data set [5] concerns Trypanosoma brucei. As to the kind of experiment: Inhibition of glycosylphosphatidylinositol anchor biosynthesis in Trypanosoma brucei 117 cell-free system assessed as reduction of Manalpha1-4GlcNH2-PI formation. The class given is functional. In short, it runs like this: as §2
For data set [6], the system named is Trypanosoma brucei. Put plainly: Inhibition of glycosylphosphatidylinositol anchor biosynthesis in Trypanosoma brucei 117 cell-free system assessed as reduction of Manalpha1-2Manalpha1-6Manalpha1-4GlcNH2-PI formation. The data set is classed as functional. In short, it runs like this: as §2
Data set [7] is described as follows: Cytotoxicity against human HeLa cells assessed as growth inhibition at 1 mM by alamar blue assay. The data set is classed as cell-based. In short, it runs like this:
as §1

Data set [8] concerns Trypanosoma brucei. As to the kind of experiment: Inhibition of glycosylphosphatidylinositol anchor biosynthesis in Trypanosoma brucei 117 cell-free system assessed as reduction of Manalpha1-2Manalpha1-6Manalpha1-4GlcNH2-(acyl)PI formation. The class given is functional. In outline:
as §2

The test system of data set [9] is Trypanosoma brucei. Put plainly: Inhibition of glycosylphosphatidylinositol anchor biosynthesis in Trypanosoma brucei 117 cell-free system assessed as reduction of ethanolamine-P-Manalpha1-2Manalpha1-6Manalpha1-4GlcNH2-PI formation. The class given is functional. In outline:
as §2

In data set [10] the test system is Trypanosoma brucei. As to the kind of experiment: Inhibition of Trypanosoma brucei 117 DPMS-mediated glycosylphosphatidylinositol anchor biosynthesis assessed as reduction of dolicholphosphate-mannose formation. In outline:
as §2

As to `O=C(O)CN1C(=O)/C(=C/c2ccccc2)SC1=S`, the Activity in the data set on Trypanosoma brucei [1] worked out at 42%. In addition, in [2], the CC50 was above 1000 µM. For the same compound, the EC50 in the data set with Trypanosoma brucei [3] is 232 µM.
As to `O=C(O)CN1C(=O)/C(=C/c2cccc(OCc3ccccc3)c2)SC1=S`, in the data set with Trypanosoma brucei [1], the Activity was found to be 23%. Further, the CC50 in data set [2] is above 1000 µM. Besides, the EC50 with Trypanosoma brucei [3] was 96 µM.
Take `O=C(O)CN1C(=O)/C(=C/c2ccc(OCc3ccccc3)cc2)SC1=S`: the inhibition entry with Trypanosoma brucei [4], with Trypanosoma brucei [5], in the data set with Trypanosoma brucei [6], with Trypanosoma brucei [8] and in the data set on Trypanosoma brucei [9] was “Active” in each case. The Activity with Trypanosoma brucei [1] was found to be 10%. Also, in data set [2], the CC50 is above 1000 µM. Besides, the inhibition (usually the relative decrease from the control value, in per cent) at 1000 µM in [7] was found to be 20%. Also, the EC50 with Trypanosoma brucei [3] came to 338 µM. Further, the inhibition entry with Trypanosoma brucei [10] is “inactive”.
Regarding `O=C(O)CN1C(=O)/C(=C/c2ccc(Cl)cc2)SC1=S`, in the data set with Trypanosoma brucei [1], the Activity was 86%. In addition, the EC50 in the data set with Trypanosoma brucei [3] was found to be 398 µM.
As to `O=C(O)CN1C(=O)/C(=C/c2ccccc2O)SC1=S`, the inhibition result in the data set with Trypanosoma brucei [4], in the data set on Trypanosoma brucei [5], in the data set with Trypanosoma brucei [6], in the data set with Trypanosoma brucei [8] and in the data set with Trypanosoma brucei [9] was “Active” in each case. In addition, in the data set on Trypanosoma brucei [1], the Activity is 23%. Further, the CC50 in [2] is above 1000 µM. Also, the EC50 with Trypanosoma brucei [3] came out at 107 µM. The inhibition result in the data set with Trypanosoma brucei [10] was “inactive”.
`N#Cc1ccc(/C=C2\SC(=S)N(CC(=O)O)C2=O)cc1`: in the data set with Trypanosoma brucei [1], the Activity was 73%. Besides, the EC50 in the data set with Trypanosoma brucei [3] came out at 244 µM.
For `O=C(O)CN1C(=O)/C(=C/c2ccc(O)cc2)SC1=S`, the inhibition entry in the data set with Trypanosoma brucei [4], in the data set with Trypanosoma brucei [5], in the data set with Trypanosoma brucei [6], in the data set on Trypanosoma brucei [8], with Trypanosoma brucei [9] and with Trypanosoma brucei [10] was “Active” throughout. For the same compound, the Activity with Trypanosoma brucei [1] stood at 70%. Also, the CC50 in [2] was above 1000 µM. Further, the EC50 in the data set with Trypanosoma brucei [3] came out at 427 µM.
`O=C(O)CN1C(=O)/C(=C/c2ccc(OCc3ccccc3)c(OCc3ccccc3)c2)SC1=S`: the inhibition result with Trypanosoma brucei [4], with Trypanosoma brucei [5], with Trypanosoma brucei [6], in the data set with Trypanosoma brucei [8], with Trypanosoma brucei [9] and in the data set with Trypanosoma brucei [10] was “Active” throughout. The Activity with Trypanosoma brucei [1] turned out to be 20%. Also, in data set [2], the CC50 is above 1000 µM. Further, the EC50 in the data set with Trypanosoma brucei [3] is 492 µM.
For the compound `O=C(O)CN1C(=O)/C(=C/c2cccc(O)c2)SC1=S`, the Activity in the data set with Trypanosoma brucei [1] is 90%. The EC50 in the data set on Trypanosoma brucei [3] came to 345 µM.
For the compound `C#Cc1ccc(/C=C2\SC(=S)N(CC(=O)O)C2=O)cc1`, the Activity in the data set with Trypanosoma brucei [1] stood at 94%. Besides, in [7], the inhibition at 1000 µM stood at 20%. Moreover, in the data set on Trypanosoma brucei [3], the EC50 is above 1000 µM.
